Measurements published in ChEMBL document CHEMBL3992515, “Design, synthesis, and evaluation of a novel series of macrocyclic inhibitors of norovirus 3CL protease” (Eur J Med Chem, 2017).

How the values were obtained:
[1] = Inhibition of Norovirus 3CLpro using Edans-DFHLQ/GP-Dabcyl as substrate preincubated for 30 mins followed by substrate addition measured after 1 hr by FRET assay
Procedure, shortened: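 Protease and serial compound dilutions up to 100 μM (or DMSO) held in 20 mM HEPES pH 8, 200 mM NaCl, 0.4 mM EDTA, 60% glycerol, 6 mM DTT at 37°C for 30 min, then substrate added. Fluorescence (ex 360/em 460 nm) read 1 h later, background subtracted (no-protease well). IC50 from variable-slope curve fit; average of at least two determinations.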

Norovirus = assay: Antiviral activity against Norovirus replicon infected in human HG23 cells assessed as inhibition of viral RNA replication after 48 hrs by qRT-PCR method; type: functional, cell-based
Procedure, shortened: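 HG23 cells (NV replicon-harboring hepatoma), confluent and semi-confluent, given medium with DMSO (<0.1%) or compound up to 20 μM for 48 h. Total RNA extracted and viral genome quantified by real-time qRT-PCR. EC50 fitted from dose-response; average of at least two determinations.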

[2] = Cytotoxicity against human HG23 cells after 48 hrs by crystal violet staining-based assay; type: cell-based; settings: for CC50 at 48 h: HG23 cells, read-out: TC50; for CC50: hg23, 48 h, 48 h, read-out: TC50 (the source's name)
Procedure, shortened: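 Confluent NV replicon-bearing hepatoma HG23 cells exposed to compound at 1 to 100 μM for 48 h. Cytotoxicity read by CytoTox 96 nonradioactive assay and crystal violet staining; CC50 taken as concentration giving 50% cell death, averaged over at least two determinations.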

Murine norovirus [3] = assay: Antiviral activity against MNV replicon infected in mouse RAW264.7 cells assessed as inhibition of viral RNA replication after 24 hrs; settings: RAW264.7, 24 h
Murine norovirus [4] = assay: Antiviral activity against MNV replicon infected in mouse RAW264.7 cells assessed as inhibition of viral RNA replication after 24 hrs; type: functional, cell-based
Procedure, shortened: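 Confluent RAW264.7 cells infected with MNV at MOI 0.1 for 1 h; inoculum then replaced with medium containing compound (up to 20 μM) or DMSO (0.1%). Further 24 h incubation; virus replication quantified by TCID50 titration. EC50 from dose-response fitting; values average of at least two determinations.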

SMILES | IC50 [1] | EC50 (Norovirus; Norovirus, HG23, 48 h) | CC50 at 48 h [2] | EC50 (Murine norovirus [3]) | EC50 (Norovirus) | EC50 (Murine norovirus [4]) | CC50 [2]
CC(C)C[C@@H]1NC(=O)OC(CCCc2ccccc2)CCCCCNC(=O)CC[C@@H](C(O)S(=O)(=O)O)NC1=O (stereo partly drawn) | 6.8 µM | 4.6 µM | 69.2 µM | > 20 µM |  |  | 
CC(C)C[C@@H]1NC(=O)OC(c2cccc(Cl)c2)CCCCCCNC(=O)CC[C@@H](C=O)NC1=O (stereo partly drawn) | 6.3 µM | 5.4 µM | 67.4 µM | > 20 µM |  |  | 
O=C[C@@H]1CCC(=O)NCCCCCC(c2cccc(Cl)c2)OC(=O)N[C@@H](CC2CCCCC2)C(=O)N1 (stereo in doubt; form 2) | 6.5 µM |  |  |  | 2.5 µM | 6.5 µM | 45.3 µM
CC(C)C[C@@H]1NC(=O)OC(c2cccc(Cl)c2)CCCCCNC(=O)CC[C@@H](C=O)NC1=O (stereo partly drawn) | 1.5 µM | 1.8 µM | > 100 µM | 13.2 µM |  |  | 
C[C@@H]1NC(=O)OC(c2cccc(Cl)c2)CCCCCNC(=O)CC[C@@H](C=O)NC1=O (stereo partly drawn) | > 100 µM | > 20 µM | > 100 µM | > 20 µM |  |  | 
CC(C)C[C@@H]1NC(=O)OC(c2cccc(Cl)c2)CCCCCONC(=O)CC[C@@H](C=O)NC1=O (stereo in doubt; 36B) | 46.7 µM |  |  |  | 5.1 µM | 13.4 µM | 73.8 µM
CC(C)C[C@@H]1NC(=O)OC(c2cccc(Cl)c2)CCCCCNC(=O)CC[C@@H](C(O)S(=O)(=O)O)NC1=O (stereo partly drawn) | 1.1 µM | 1.6 µM | > 100 µM | 15.1 µM |  |  | 
C[C@@H]1NC(=O)OC(c2cccc(Cl)c2)CCCCCCNC(=O)CC[C@@H](C=O)NC1=O (stereo partly drawn) | 62.3 µM | 9.5 µM | > 100 µM | > 20 µM |  |  | 
CC(C)C[C@@H]1NC(=O)OC(c2cccc(Cl)c2)CCCCCONC(=O)CC[C@@H](C=O)NC1=O (stereo in doubt; 36A) | 30.5 µM | 3.6 µM | 68.3 µM | 15.5 µM |  |  | 
O=C1CC[C@@H](C(O)S(=O)(=O)O)NC(=O)C2(CCCCC2)NC(=O)OC(c2cccc(Cl)c2)CCCCCN1 (stereo partly drawn) | > 100 µM | > 20 µM | 48.5 µM | > 20 µM |  |  | 
O=C1CC[C@@H](C(O)S(=O)(=O)O)NC(=O)C2(CCCCC2)NC(=O)OC(c2cccc(Cl)c2)CCCCCCN1 (stereo partly drawn) | > 100 µM | > 20 µM | 46.6 µM | > 20 µM |  |  | 
CC(C)C[C@@H]1NC(=O)OC(CCCc2ccccc2)CCCCCNC(=O)CC[C@@H](C=O)NC1=O (stereo partly drawn) | 4.2 µM | 7.5 µM | 71.5 µM | > 20 µM |  |  | 
O=C[C@@H]1CCC(=O)NCCCCCC(c2cccc(Cl)c2)OC(=O)N[C@@H](CC2CCCCC2)C(=O)N1 (stereo in doubt; form 1) | 4.1 µM | 2.1 µM | 62.4 µM | 4.3 µM |  |  | 
CC(C)C[C@@H]1NC(=O)OC(c2cccc(Cl)c2)CCCCCNC(=O)CC[C@@H](C(=O)C(=O)NC2CC2)NC1=O (stereo partly drawn) | 2.3 µM | 9.1 µM | 53.1 µM | 15.5 µM |  |  | 
O=C[C@@H]1CCC(=O)NCCCCCCC(c2cccc(Cl)c2)OC(=O)NC2(CCCCC2)C(=O)N1 (stereo partly drawn) | > 100 µM | > 20 µM | 53.3 µM | > 20 µM |  |  | 
O=C[C@@H]1CCC(=O)NCCCCCC(c2cccc(Cl)c2)OC(=O)NC2(CCCCC2)C(=O)N1 (stereo partly drawn) | > 100 µM | > 20 µM | 62.4 µM | > 20 µM |  |  | 
CC(C)C[C@@H]1NC(=O)OC(Cc2ccccc2)CCCCCNC(=O)CC[C@@H](C=O)NC1=O (stereo partly drawn) | 4.6 µM | 8.8 µM | > 100 µM | > 20 µM |  |  | 
CC(C)C[C@@H]1NC(=O)OC(c2ccccc2)CCCCCNC(=O)CC[C@@H](C=O)NC1=O (stereo partly drawn) | 1.3 µM | 7.7 µM | > 100 µM | > 20 µM |  |  | 
CCCCCC1CCCCCNC(=O)CC[C@@H](C=O)NC(=O)[C@H](CC(C)C)NC(=O)O1 (stereo partly drawn) | 3.2 µM | 3.1 µM | 72.7 µM | 12.1 µM |  |  | 
CC(C)C[C@@H]1NC(=O)OC(Cc2ccccc2)CC/C=C/CNC(=O)CC[C@@H](C=O)NC1=O (stereo partly drawn) | 2.5 µM | 3.1 µM | > 100 µM | > 20 µM |  |  | 
CCCCCC1CCCCCNC(=O)CC[C@@H](C(O)S(=O)(=O)O)NC(=O)[C@H](CC(C)C)NC(=O)O1 (stereo partly drawn) | 5.1 µM | 3.5 µM | 78.5 µM | 14.6 µM |  |  | 
O=C[C@@H]1CCC(=O)NC/C=C/CCC(c2cccc(Cl)c2)OC(=O)N[C@@H](CC2CCCCC2)C(=O)N1 (stereo partly drawn) | 1.3 µM | 1.5 µM | 42.3 µM | 3.1 µM |  |  | 
